Measured values of several laboratories.
Compare with care: the assays were run in different laboratories.
Target: Protein kinase C iota type (PRKCI, Homo sapiens, UniProt P41743)
Sequence (P41743 1-596, as in one of the studies): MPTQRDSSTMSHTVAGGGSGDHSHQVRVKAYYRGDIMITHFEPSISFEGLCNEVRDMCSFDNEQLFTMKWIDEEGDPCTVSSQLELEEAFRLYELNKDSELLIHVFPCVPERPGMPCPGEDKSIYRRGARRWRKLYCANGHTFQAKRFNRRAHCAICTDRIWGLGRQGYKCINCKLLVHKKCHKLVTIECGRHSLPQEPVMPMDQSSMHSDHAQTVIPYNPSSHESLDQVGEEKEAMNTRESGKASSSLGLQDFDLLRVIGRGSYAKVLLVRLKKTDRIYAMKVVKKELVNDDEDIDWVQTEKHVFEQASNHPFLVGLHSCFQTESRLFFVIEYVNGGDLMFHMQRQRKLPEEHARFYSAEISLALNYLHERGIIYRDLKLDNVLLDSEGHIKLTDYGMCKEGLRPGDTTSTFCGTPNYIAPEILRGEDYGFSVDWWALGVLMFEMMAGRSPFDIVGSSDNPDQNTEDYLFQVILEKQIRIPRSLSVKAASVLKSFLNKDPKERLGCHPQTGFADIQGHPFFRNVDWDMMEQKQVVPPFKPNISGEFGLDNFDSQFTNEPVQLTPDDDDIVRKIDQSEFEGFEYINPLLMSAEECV

| SMILES | assay | conditions | remaining binding |
| --- | --- | --- | --- |
| O=C(c1ccc(Nc2ncc(Cl)c(-c3cc4ccccc4s3)n2)cc1)N1CCC(N2CCCC2)CC1 | binding, competition with immobilised ligand | 1 µM | 72% |
| COc1cnc(Nc2cccc(S(N)(=O)=O)c2)nc1N1CCN(c2ccccc2)CC1 | binding, competition with immobilised ligand | 1 µM | 95% |
| O=C(NCCCN1CCOCC1)c1ccc(Nc2nccc(-c3cc4ccccc4s3)n2)cc1 | binding, competition with immobilised ligand | 1 µM | 87% |
| Nc1ncc2c(n1)-c1c([nH]c3ccc(C#CC4CC4)cc13)CCCC2 | binding, competition with immobilised ligand | 1 µM | 89% |
| Cc1cnn2ncc(-c3ccnc(N(C)C)n3)c2c1 | binding | 1 µM | 81% |
| CC(=O)N1CCC(c2ccc(C(=O)NC(=N)N)cc2C(F)(F)F)CC1 | cell-free assay, competition with immobilised ligand | 1 µM | 100% |
| C=CC(=O)N1CCC(C(=O)NCC(=O)N2CCN(c3nc(-c4cnc(N)nc4C(F)F)nc(N4CCOCC4)n3)CC2)CC1 | binding, competition with immobilised ligand | 1 µM | 95% |
| COc1ccc2c(c1)O[C@@H](c1ccc(OC)c(OC)c1)C[C@H]2NC(=O)C1(c2ccc3c(c2)OC(F)(F)O3)CC1 | cell-free assay, competition with immobilised ligand | 1 µM | 92% |
| COc1ccnn2ncc(-c3ccnc(N(C)C)n3)c12 | binding | 1 µM | 74% |
| O=C(Nc1c[nH]nc1C(=O)NC1CCNCC1)c1cc(F)cc(F)c1 | binding, competition with immobilised ligand | 1 µM | 84% |
| COc1ncc2cc3ccccc3nc2c1C#N | cell-free assay, competition with immobilised ligand | 5 µM | 100% |
| O=C1NC(c2ccccn2)Sc2ccccc21 (stereo not drawn) | cell-free assay, competition with immobilised ligand | 1 µM | 72% |
| CN(CCCC(F)(F)F)c1nccc(-c2cnn3ncccc23)n1 | binding | 1 µM | 100% |
| Cc1c(NC(=O)c2cc(C(N)=O)nc3cc(F)ccc23)c(C(F)(F)F)nn1Cc1ccc(C(C)(C)C)cc1 | cell-free assay, competition with immobilised ligand | 1 µM | 98% |
| C[C@H]1CCN(c2nccc(-c3cnn4ncccc34)n2)C1 | binding | 1 µM | 59% |
| Cc1cnc(Nc2ccc(C(=O)N3CCC(N4CCCC4)CC3)cc2)nc1-c1cc2ccccc2s1 | binding, competition with immobilised ligand | 1 µM | 83% |
| C[C@@H]1CN(c2cc(-c3n[nH]c4ccc(OC5(C)CC5)cc34)ncn2)C[C@H](C)O1 | cell-free assay, competition with immobilised ligand | 0.1 µM | 80% |
| c1cnn2ncc(-c3ccnc(N4CCC45COC5)n3)c2c1 | binding | 1 µM | 58% |
| CCN1CCN(Cc2ccc(C(=O)Nc3ccc(C)c(Oc4ccc5c(c4)CC(=O)N5)c3)cc2C(F)(F)F)CC1 | binding, competition with immobilised ligand | 1 µM | 100% |
| CN(C)c1nccc(-c2cnc3ncccn23)n1 | binding | 1 µM | 72% |
| CN([C@@H]1CCc2c(CC(=O)O)c3cc(S(C)(=O)=O)ccc3n2C1)S(=O)(=O)c1ccc(F)cc1 | cell-free assay, competition with immobilised ligand | 1 µM | 100% |
